Experimental data pooled from the literature.
Protocols differ between the studies behind these lines.
PPO3: PPO3 (Agaricus bisporus, UniProt C7FF04)
HTR2A: 5-hydroxytryptamine receptor 2A (HTR2A, Homo sapiens, UniProt P28223)

The inhibition of `COc1cc(/C=C/C(=O)O)ccc1OCc1cn(CC(=O)Nc2ccc([N+](=O)[O-])cc2)nn1` is reported as 14% (PPO3; enzyme activity; inhibitor; 40 µM).
For `COc1cc2c(cc1OC)-c1c(OC)c(OC)cc3c1[C@H](C2)N(C)CC3`, the inhibition was 65% (HTR2A; ligand displacement; radioligand; 10 µM).
With `CC(C)CC(=O)OC[C@H]1O[C@@](C#N)(c2ccc3c(N)ncnn23)[C@H](O)[C@@H]1O` the inhibition was 13% (Adenosine receptor A2a (ADORA2A, Homo sapiens, UniProt P29274); cell-free assay; 20 µM).
With `c1cncc([C@@H]2CCCN2)c1` the inhibition was -7.27% (HTR2A; ligand displacement; 50 µM).
The inhibition of `COc1cc2cc3c4c(cc(OC)c(OC)c4c2cc1OC)CCN3C` is reported as 10% (HTR2A; ligand displacement; radioligand; 10 µM).
`COc1cc(/C=C/C(=O)O)ccc1OCc1cn(CC(=O)Nc2cccc(Cl)c2)nn1` gave an inhibition of 11.4% (PPO3; enzyme activity; inhibitor; 40 µM).
With `COc1cc2c3c(c1OC)-c1c(OC)ccc(Br)c1CC3N(C)CC2` (stereo not drawn) the inhibition was 80% (HTR2A; ligand displacement; radioligand; 10 µM).
The inhibition of `CN1CCC[C@H]1c1cccnc1` is reported as 97.6% (Neuronal acetylcholine receptor; alpha4/beta2 (Rattus norvegicus, UniProt P09483+P12390); ligand displacement; radioligand; 50 µM).
The inhibition of `COc1cc(/C=C/C(=O)O)ccc1OCc1cn(CC(=O)NCCc2ccccc2)nn1` is reported as 10.4% (PPO3; enzyme activity; inhibitor; 40 µM).
